Among all 85,000 compounds or so, about 940 (1.1%) were called active. The entries come from a sample that favours actives as a whole. Unmarked numbers belong to inactive results.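 Rule for the calls: active = viability at or below 50% in the single dose screen; inactive = viability above 50%.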

The experiment can be described thus: antiproliferative effect on LL 47 fibroblasts – human, LL 47 cells, CellTiter-Glo luminescence, primary screen (AID 719).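 Note: compound exposure lasted 72 h before the ATP readout; 100% = median luminescence of untreated cell-only wells.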 As to conditions: LL 47 human lung fibroblast viability, ATP luminescence; at 10 µM; hits give low values. A digest of the protocol:
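Material: human LL 47 lung fibroblast cells; quantity: 1,150 cells/well; medium: IMEM plus 15% FBS; doses: 0.1% DMSO in all compound wells; timing: overnight attachment after seeding, then 72 h compound exposure at 37 °C; detection: CellTiter-Glo luminescence; measure: % viability of median cell-only signal; controls: cell-only wells, no compound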
In general terms: Cellular ATP, detected with luciferase, serves as a proxy for viable cell number.
Take `O=C(Cn1c(-c2cscn2)nc2ccccc21)Nc1ccc(Cl)cc1`: the viability was 90.7%.
As to `COc1ccc(N(CC(=O)NC2CCCCC2)C(=O)CNC(=O)c2ccco2)c(OC)c1`, the viability was 96.4%.
On to `CCOc1ccc(Nc2oc(Cc3ccccc3)nc2C#N)cc1`, for which the viability was 99.8%.
`Cc1ccc(-c2noc(CSc3nnc(-c4ccncc4)n3-c3ccc(F)cc3)n2)cc1`: the viability is 80.8%.
Under `Cc1ccc(/C=N/NC(=O)C2=NNC(c3ccccc3)(c3ccccc3)C2)c(O)c1` stands 19.2% (active); under `O=C(c1cc2sccc2n1Cc1ccc(F)cc1)N1CCc2ccccc21`, 95.6%.
Regarding `CCOc1cc(NC(=O)c2ccco2)c(OCC)cc1NC(=O)COc1ccccc1`, the viability was 99.7%.
As to `Cc1nn(Cc2ccccc2)c2c1C(c1ccccc1)C(C#N)=C(N)O2` (stereo unspecified), the viability is 98.6%.
Next, `CCOc1cc(NC(=O)c2cnccn2)c(OCC)cc1NC(=O)c1ccc(C)cc1`: 97.9%; `O=C(C(NS(=O)(=O)c1cccc2nsnc12)c1ccccc1)N1CCN(c2ccccc2)CC1` (stereo unspecified): 94.9%; `Cc1ccc(OCC(=O)N/N=C\c2ccco2)c(C)c1`: 108%.
As for `CCOc1cc(N2CCOCC2)c(OCC)cc1NC(=O)COC(=O)[C@H](Cc1c[nH]c2ccccc12)NC(C)=O`, the viability was 105%.
Regarding `O=C(/C=C/NNC(=O)c1cccc(Br)c1)c1ccccc1`, the viability is 80.9%.
As for `CCOC(=O)c1c(N=CN(C)C)c(C#N)c2n1CCCC2`, the viability was 98.2%.
For `Cc1cc(NC(=O)CSc2nc(C(C)C)nc3sc4c(c23)CCC(C)C4)no1` (stereo unspecified), the viability is 10.9% (active).
Next, `O=C(/C=C/c1ccc(Cl)cc1Cl)c1cccnc1`: 79%; `N#CC1=C(N)N(c2ccccc2)C2=C(C(=O)CCC2)C1c1ccccc1` (stereo unspecified): 93.1%; `Cc1ccoc1C(=O)Nc1cccc(Oc2ccccc2)c1`: 103%.
`CC(=O)Oc1cc2c(C(=O)NCCN3CCOCC3)c(C)oc2c2ccccc12`: the viability was 8.08% (active).
Next, `COc1ccc(NC(=O)/C(Cl)=C(/Cl)S(=O)Cc2ccc(C)cc2)cn1` (stereo unspecified): 1.6% (active); `O=C(NCc1cccnc1)Nc1ccccc1F`: 96.7%.
Consider `CC(C)(C)C1CCc2c(sc3nc(SCC(N)=O)nc(N)c23)C1` (stereo unspecified), for which the viability was 99%.
Next, `OC(CNCC1CCCO1)Cn1c2ccc(Br)cc2c2cc(Br)ccc21` (stereo unspecified): 2.96% (active); `C=C1c2cc(CC)ccc2NC(=O)N1c1ccc(C)cc1`: 102%; `CCOc1ccc(Cn2nnc(C(=O)NCc3ccccc3)c2N)cc1`: 84.8%.
On to `CC1(C)CC(=O)C=C(N2CCCC2)C1`, for which the viability was 112%.
As to `COC(=O)c1cccc(-n2[nH]nnc2=S)c1`, the viability is 102%.
As to `N=c1c2c3c(sc2nc2n1CCCCC2)CCCC3`, the viability is 102%.
Turning to `CCOc1ccccc1NC(=O)C1CCCN(C(=O)Nc2ccccc2)C1` (stereo unspecified), the viability is 106%.
Consider `N=c1c2c(-c3ccccc3)c(-c3ccccc3)n(Cc3ccccc3)c2ncn1CCCO`, for which the viability was 39% (active).
With `COc1ccc(-c2nc3ccccc3n2CCC(C)C)cc1OC`, the viability is 99.3%.
In the case of `COc1ccc(NC(=O)CCN2CCCC2)c(OC)c1`, the viability was 104%.
Consider `COc1ccc(CC(=O)Nc2ccc(-c3nnc(-c4ccccc4)o3)cc2)cc1`, for which the viability was 105%.
Under `CCOC(=O)N1CCN(C(=O)c2n[nH]c(=O)c3ccccc23)CC1` stands 97.5%.
Take `Oc1c(Cl)cc(Cl)c(Cl)c1Cc1c(O)c(Cl)cc(Cl)c1Cl`: the viability is 46.4% (active).
Next, `Cc1cc(C)n(-c2nnc(C)n2NC(=O)c2cccc(Cl)c2)n1`: 94.7%; `O=C(NCCSCc1ccccc1)c1ccc(Cl)c(S(=O)(=O)N2CCOCC2)c1`: 92.8%; `CO/N=C(/CS(=O)(=O)c1ccc(Br)cc1)c1ccc(OC)cc1`: 90.9%.
Under `CCOC(=O)Nc1sc(C(=O)N(C)C)c(C)c1C(=O)OCC` stands 89.5%; under `C=CCO/N=C(\C)c1c(O)c(C)c(-c2ccccc2)n(-c2ccccc2)c1=O`, 99.4%; under `Nc1nonc1-c1nc2ccccc2n1CCC(=O)O`, 104%.
For `CC(OC(=O)CN1C(=O)C2CCCCC2C1=O)C(=O)Nc1ncc(Cl)cc1Cl` (stereo unspecified), the viability is 98.2%.
Consider `COC(=O)c1sc(NC(=O)c2ccc(OC)cc2OC)nc1C`, for which the viability was 91.9%.
`Cc1ccc(-n2c(CNc3ccc(F)cc3)nnc2SCC(=O)N2CCOCC2)cc1`: the viability was 2.59% (active).
In the case of `CCOC(=O)c1nnn(-c2nonc2-n2cccc2)c1CN1CCC(C(=O)OCC)CC1`, the viability was 95%.
Under `Cc1nc2ccccc2c(=O)n1CCCn1ccnc1` stands 100%; under `C=CCn1c(SCc2c(C)noc2C)nc2sc3c(c2c1=O)CCC(C)C3` (stereo unspecified), 47.2% (active).
For the molecule `CCC(=O)Nc1sc(C(=O)N2CCCCC2)c(C)c1C#N`, the viability was 98%.
`CN(Cc1ccccc1)C(=O)COc1ccccc1`: the viability is 104%.
For the molecule `CC(=O)Oc1ccc(NC(=O)CCC2CCCCC2)c(C(=O)O)c1`, the viability is 93.2%.
Consider `CC[C@]1(O)CC2CN(CCc3c([nH]c4ccccc34)[C@@](C(=O)OC)(c3cc4c(cc3OC)N(C=O)[C@H]3[C@@](O)(C(=O)OC)[C@H](OC(C)=O)[C@]5(CC)C=CCN6CC[C@]43[C@@H]65)C2)C1` (stereo partly specified), for which the viability is 44.6% (active).
Regarding `COc1cccc(-c2nnc(NC(=O)c3ccc(S(=O)(=O)N(CC(C)C)CC(C)C)cc3)o2)c1`, the viability is 8.59% (active).
Next, `Cc1nc2ccc(C(=O)O)cc2[nH]1`: 104%; `CCOc1cccc(-c2nnc3sc(COc4ccc(OC)cc4)nn23)c1`: 99.8%; `COc1cccc2sc(Nc3nc(C)c(C(C)=O)s3)nc12`: 26.9% (active).
For the molecule `Cc1ccc(C)c(N2C(=O)CS/C2=N\NC(=O)c2ccccc2Cl)c1`, the viability was 101%.
As for `CCCc1[nH]nc2c1C(c1ccc(Br)s1)C(C#N)=C(N)O2` (stereo unspecified), the viability was 33.5% (active).
As to `Cc1cc(=O)oc2cc(OCC3CC(c4ccccc4Cl)=NO3)ccc12` (stereo unspecified), the viability is 47.8% (active).
For the molecule `CCCn1c(=O)c2ccccc2n2c(SCC(=O)/C(C#N)=C(\C)N)nnc12`, the viability was 93.4%.
Turning to `O=C(CCN1C(=O)c2ccccc2C1=O)NCCN1CCOCC1`, the viability was 104%.
Next, `COC(=O)c1ccc(NC(=O)C23CC4CC(C2)CC(n2cnc(Cl)n2)(C4)C3)cc1`: 96.5%; `Cc1ccccc1-n1c(C)cc(/C=C2\NC(=O)NC2=O)c1C`: 77.2%.
In the case of `Cc1cccc(OCCCC(=O)Nc2ccc(S(=O)(=O)N3CCCC3)cc2)c1`, the viability is 98.6%.
As to `N#CC1=C(N)Oc2c(sc3ccccc23)C1c1ccco1` (stereo unspecified), the viability was 20.2% (active).
Turning to `CCn1c(/C=C/c2ccc([N+](=O)[O-])o2)nc2ccccc2c1=O`, the viability was 9.18% (active).
Consider `COc1ccccc1NC1=NC2(CCCC2)N=C(N)N1`, for which the viability was 93%.
For the molecule `CC(C)c1nc2ccc(C(=O)O)cc2[nH]1`, the viability was 98.8%.
With `Cc1cc(Cl)c(S(=O)(=O)N(C)C)cc1OCC(N)=O`, the viability was 101%.
Next, `O=C(NCCN1CCN(Cc2ccccc2)CC1)c1cc2c(=O)[nH]c3ccccc3c2s1`: 42.8% (active).
For `CCNc1nc(NC(C)C)nc(OCCOC(=O)c2ccccc2)n1`, the viability was 108%.
Consider `COc1cccc(NC(=O)CN(C)S(=O)(=O)c2ccc(C)cc2)c1`, for which the viability was 93.1%.
For `C/C(=N\NC(=O)c1nc(C)cc(C)n1)c1ccccc1`, the viability is 106%.
For `Cn1c(C(=O)NCCN2CCc3ccccc3C2)cc2c(=O)[nH]c3ccccc3c21`, the viability is 93.3%.
Next, `CCOC(=O)c1sc(NC(=O)CCN2CCOCC2)c(C(=O)OCC)c1C`: 80.1%; `COCCCn1c(SCC(=O)Nc2ccccc2)nnc1-c1ccncc1`: 108%; `COc1ccc(C(=O)Nc2ccc3c(c2)OCO3)cc1OC`: 100%.
On to `COc1ccccc1N1CCN(C(=O)CN(Cc2ccc(Cl)cc2)S(C)(=O)=O)CC1`, for which the viability was 98.3%.
Next, `COc1ccc(N2CCN(Cc3ccc(Br)s3)CC2)cc1`: 100%; `O=C(Nc1ccccc1-c1nnn(CC(=O)N2CCCc3ccccc32)n1)c1cccc(Cl)c1`: 52.5%.
Regarding `CC1CN(S(=O)(=O)c2ccccc2)C(C)CN1S(=O)(=O)c1ccccc1` (stereo unspecified), the viability is 93.9%.
As to `O=C(c1cccc(C(=O)N2CCN(c3ccc(F)cc3)CC2)c1)N1CCN(c2ccc(F)cc2)CC1`, the viability is 97.2%.
Under `N/C(=N\OC(=O)Nc1ccc(Cl)c(Cl)c1)c1ncc(C(F)(F)F)cc1Cl` stands 97.2%; under `COc1ccc(-c2cc(C(F)(F)F)nc(S(C)(=O)=O)n2)cc1OC`, 2.93% (active); under `O=C(CSc1nnc(Cc2ccccc2)n1-c1ccccc1)N1CCOCC1`, 109%.
Consider `CCOc1cccc(-n2nnnc2-c2ccc(OC)cc2)c1`, for which the viability is 47.7% (active).
For the molecule `Cc1cc(C)cc(N(CC(=O)N2CC=C(c3ccccc3)CC2)S(=O)(=O)c2c(C)noc2C)c1`, the viability is 95.6%.
Next, `CN1CCN(CCCNC(=O)c2cc3c(=O)oc4ccccc4c3s2)CC1`: 105%; `CCOC(=O)c1ccc2c(c1)nc(C)n2CC`: 103%; `Cc1cc(=O)oc2cc(NC(=O)C3CC(=O)N(Cc4ccccc4)C3)ccc12` (stereo unspecified): 103%.
Regarding `CC(C)Cc1nc(N2CCOCC2)c(C#N)c2c1CCC2`, the viability was 90.7%.
Take `Cc1ccc(OCC(=O)Nc2ccc(-c3nnc(-c4ccco4)o3)cc2)cc1`: the viability was 91.8%.
Consider `Cc1cc(SCC(=O)c2ccccc2)nc(SCC(=O)c2ccccc2)n1`, for which the viability was 102%.
`COc1ccc(Nc2oc(-c3ccccc3Cl)nc2C#N)cc1`: the viability is 23.1% (active).
`Cc1cc2c(c(=O)n1Cc1ccco1)C(c1ccccc1)C(C#N)=C(N)O2` (stereo unspecified): the viability is 107%.
Next, `CN(C)CCNC(CC(=O)Nc1ccc(Cl)c(Cl)c1)C(=O)O` (stereo unspecified): 102%.
Consider `Cc1ccc(NC(=O)CCN2CCc3ccccc3C2)cc1`, for which the viability is 94.5%.

One may read the viability as a read-out of living cells in per cent, often relative to untreated cells.

Source of the values: PubChem BioAssay AID719 (SRMLSC, 2007).
